Test results from ChEMBL document CHEMBL4811250, “Discovery and Optimization of 2H-1λ2-Pyridin-2-one Inhibitors of Mutant Isocitrate Dehydrogenase 1 for the Treatment of Cancer” (J Med Chem, 2021).
pIC50: −log10 of the molar value. Where “and” joins values, the source holds several entries; their conditions need not be identical. Equal values may be shown once. One block for each compound: values may come before it.

What was measured:
[1] = biological target: Isocitrate dehydrogenase [NADP] cytoplasmic (Homo sapiens, UniProt O75874, R132H); assay: Inhibition of IDH1 R132H mutant (unknown origin) assessed as reduction in NADPH consumption using alpha-KG as substrate incubated for 5 mins by diaphorase/resazurin-coupled system
[2] = tested on: Isocitrate dehydrogenase [NADP] cytoplasmic (Homo sapiens), O75874 [R132H]; assay: Inhibition of IDH1 R132H mutant (unknown origin) assessed as reduction in NADPH consumption using alpha-KG as substrate at 38 uM incubated for 5 mins by diaphorase/resazurin-coupled system relative to control
[3] = biological target: Isocitrate dehydrogenase [NADP] cytoplasmic (Homo sapiens, UniProt O75874, R132C); assay: Inhibition of IDH1 R132C mutant (unknown origin) assessed as reduction in NADPH consumption using alpha-KG as substrate incubated for 5 mins by diaphorase/resazurin-coupled system
[4] = tested on: Isocitrate dehydrogenase [NADP] cytoplasmic (Homo sapiens), O75874 [R132C]; assay: Inhibition of IDH1 R132C mutant (unknown origin) assessed as reduction in NADPH consumption using alpha-KG as substrate at 38 uM incubated for 5 mins by diaphorase/resazurin-coupled system relative to control
[5] = Metabolic stability in rat liver microsomes assessed as half life incubated for 15 mins by high resolution LC/MS analysis; assay type: ADME, Microsome; settings: 0.25 h
In short: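 Rat liver microsomes (0.5 mg/mL protein) with 1.0 μM compound and NADPH regenerating system in 100 mM phosphate pH 7.4, 15 min at 37 °C. Quenched with acetonitrile containing albendazole internal standard. Percent remaining measured by high-resolution LC/MS.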

[6] = Permeability of compound at pH 7.4 by PAMPA assay; assay type: ADME
In short: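 Stirring double-sink PAMPA using a lipid/dodecane membrane tuned for GI passive permeability, pH 7.4 on donor and acceptor sides. Compound at 0.05 mM (0.5% DMSO), 30 min permeation at room temperature with donor stirring. Donor and acceptor concentrations read by UV plate reader.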

[7] = Kinetic solubility of the compound in pH 7.4 phosphate buffer measured after 6 hrs by UV spectroscopy; assay type: physicochemical; settings: read-out: Kinetic_solubility
[8] = tested on: Isocitrate dehydrogenase [NADP] cytoplasmic (Homo sapiens), O75874 [R132H]; assay: Inhibition of IDH1 R132H mutant (unknown origin) expressed in human U87 cells assessed as R-2-hydroxyglutarate production at 100 nM after 48 hrs by LC-MS analysis; assay type: cell-based; set-up: scale not given: the % may be the effect or the level left
In short: (§1)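 U87-R132H cells (8000/well, DMEM high glucose, 10% FBS) were seeded, cultured overnight at 37 °C and 5% CO2, then given compound or DMSO. After 48 h, 2-HG secreted into the medium was measured by RapidFire LC-MS. Cell viability was checked by CellTiter-Glo.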

[9] = tested on: Isocitrate dehydrogenase [NADP] cytoplasmic (Homo sapiens), O75874 [R132H]; assay: Inhibition of IDH1 R132H mutant (unknown origin) expressed in human U87 cells assessed as R-2-hydroxyglutarate production at 500 nM after 48 hrs by LC-MS analysis; assay type: cell-based; set-up: scale not given: the % may be the effect or the level left; in short: as §1
[10] = Tmax in CD1 mouse brain at 30 mg/kg, po measured up to 24 hrs by LC-MS/MS analysis; assay type: ADME, organism-based
In short: (§2)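 Fed male CD1 mice (6–8 weeks, ~25–30 g) given a single 30 mpk oral dose as a 3 mg/mL solution in 20% PEG300, 40% Solutol solution (30% w/w in water), 40% DI water. Plasma (heparin-Na, heart puncture) and whole brain taken from N=3 mice per time point, 15 min to 24 h. LC/MS/MS quantitation gave Tmax, Cmax and AUC.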

[11] = Cmax in CD1 mouse brain at 30 mg/kg, po measured up to 24 hrs by LC-MS/MS analysis; assay type: ADME, organism-based; set-up: route oral, dose 30 mg/kg, time <=24; in short: as §2
[12] = AUClast in CD1 mouse brain at 30 mg/kg, po measured up to 24 hrs by LC-MS/MS analysis; assay type: ADME, organism-based; settings: in vivo; in short: as §2
[13] = Ratio of AUClast in plasma to brain in CD1 mouse at 30 mg/kg, po measured up to 24 hrs by LC-MS/MS analysis; assay type: ADME, organism-based; settings: in vivo; in short: as §2
[14] = Ratio of Cmax in plasma to brain in CD1 mouse at 30 mg/kg, po measured up to 24 hrs by LC-MS/MS analysis; assay type: ADME, organism-based; settings: in vivo; in short: as §2
[15] = Tmax in CD1 mouse plasma at 30 mg/kg, po measured up to 24 hrs by LC-MS/MS analysis; assay type: ADME, organism-based; in short: as §2
[16] = Cmax in CD1 mouse plasma at 30 mg/kg, po measured up to 24 hrs by LC-MS/MS analysis; assay type: ADME, organism-based; set-up: route oral, dose 30 mg/kg, time <=24; in short: as §2
[17] = AUClast in CD1 mouse plasma at 30 mg/kg, po measured up to 24 hrs by LC-MS/MS analysis; assay type: ADME, organism-based; set-up: route oral, dose 30 mg/kg, time <=24; in short: as §2
[18] = Drug level in human U87MG cells expressing IDH1 R132H mutation transfected in NCr mouse plasma at 30 mg/kg, po measured after 24 hrs by LC-MS/MS analysis; assay type: ADME, organism-based, U-87MG ATCC; settings: read-out: Drug uptake
In short: (§3)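 Mice bearing subcutaneous U87MG glioblastoma cells carrying IDH1 R132H (1 x 10^7 cells/mouse) were staged at ~200 mg and randomized. Each received a single oral 30 mg/kg dose; vehicle was 10% NMP, 40% PEG300, 25% [30% Solutol in water], 25% DI water. K2EDTA blood and tumors were taken under isoflurane from 4 mice per group at 1–48 h. Drug was quantified by validated LC-MS/MS.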

[19] = Drug level in human U87MG cells expressing IDH1 R132H mutation transfected in NCr mouse plasma at 30 mg/kg, po measured after 36 hrs by LC-MS/MS analysis; assay type: ADME, organism-based, U-87MG ATCC; settings: read-out: Drug uptake; in short: as §3
[20] = Drug level in human U87MG cells expressing IDH1 R132H mutation transfected in NCr mouse plasma at 30 mg/kg, po measured after 48 hrs by LC-MS/MS analysis; assay type: ADME, organism-based, U-87MG ATCC; settings: read-out: Drug uptake; in short: as §3

Sequence of Isocitrate dehydrogenase [NADP] cytoplasmic (Homo sapiens), O75874 [R132H] (O75874 whole entry R132H): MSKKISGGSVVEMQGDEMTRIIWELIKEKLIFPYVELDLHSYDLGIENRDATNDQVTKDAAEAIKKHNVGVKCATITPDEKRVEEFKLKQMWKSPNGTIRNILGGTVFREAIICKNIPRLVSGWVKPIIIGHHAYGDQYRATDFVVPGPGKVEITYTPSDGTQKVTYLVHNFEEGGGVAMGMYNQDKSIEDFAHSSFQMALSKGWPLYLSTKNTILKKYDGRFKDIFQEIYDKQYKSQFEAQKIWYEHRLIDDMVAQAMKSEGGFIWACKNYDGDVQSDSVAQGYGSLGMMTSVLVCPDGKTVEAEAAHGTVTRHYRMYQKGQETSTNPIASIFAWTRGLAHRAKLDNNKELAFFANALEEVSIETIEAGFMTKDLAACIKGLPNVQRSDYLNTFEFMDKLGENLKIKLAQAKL
Sequence of Isocitrate dehydrogenase [NADP] cytoplasmic (Homo sapiens, UniProt O75874, R132C) (O75874 2-414 R132C limits assumed): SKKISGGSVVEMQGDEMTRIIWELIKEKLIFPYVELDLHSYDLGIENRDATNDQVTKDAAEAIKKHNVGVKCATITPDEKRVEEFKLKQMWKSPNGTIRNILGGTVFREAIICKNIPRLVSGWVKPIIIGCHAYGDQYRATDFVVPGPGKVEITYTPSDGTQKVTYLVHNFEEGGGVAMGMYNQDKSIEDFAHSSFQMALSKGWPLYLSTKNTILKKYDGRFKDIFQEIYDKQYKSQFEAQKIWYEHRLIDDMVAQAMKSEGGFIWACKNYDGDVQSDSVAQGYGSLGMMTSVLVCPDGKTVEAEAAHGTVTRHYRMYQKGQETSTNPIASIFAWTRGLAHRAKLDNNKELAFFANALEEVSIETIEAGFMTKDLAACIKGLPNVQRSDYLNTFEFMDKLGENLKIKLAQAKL
Sequence of Isocitrate dehydrogenase [NADP] cytoplasmic (Homo sapiens, UniProt O75874, R132H) (O75874 2-414 R132H limits assumed): as the sequence (O75874 2-414 R132C limits assumed) above, with C131H counted along it
Sequence of Isocitrate dehydrogenase [NADP] cytoplasmic (Homo sapiens), O75874 [R132C] (O75874 whole entry R132C): as the sequence (O75874 whole entry R132H) above, with H132C counted along it

pIC50 [1]: 7.36
inhibition [2]: 101%
pIC50 [3]: 7.24
inhibition [4]: 97%
t1/2 [5]: 0.233 h
Papp ([6]; read-out: permeability): 225 ×10⁻⁶ cm/s
solubility kinetic at 6 h [7]: < 1 µg/mL
Activity [8]: 13%
Activity [9]: 16%
SMILES: CCc1cccc(CC)c1-n1c(C=C(C)C)c(C(=O)N2CCNCC2)cc(-c2nc(-c3ccc(Cl)cc3)cs2)c1=O

t1/2 [5]: > 0.5 h
permeability [6]: 255 10^-6 cm/s and 434 10^-6 cm/s
solubility kinetic at 6 h [7]: < 1 µg/mL
Activity [8]: 5.9%
Activity [9]: 4.1%
Tmax [10]: 6 h
Cmax [11]: 595 ng/g
AUClast [12]: 7000 ng·h/g
Ratio AUC [13]: 3.52
Ratio [14]: 3.68
Tmax [15]: 4 h
Cmax [16]: 2010 ng/mL
AUC(0-t) at 24 h [17]: 24400 ng·h/mL
concentration at 24 h [18]: 9.5 µM
concentration at 36 h [19]: 7.2 µM
concentration at 48 h [20]: 6.8 µM
SMILES: CCc1ccc(Cl)cc1-n1c(C=C(C)C)c(C(=O)N2CCNCC2)cc(-c2nc(-c3ccc(Cl)cc3)cs2)c1=O
